Key:
Stomach [1] = assay: Biodistribution in stomach of BALB/c mouse bearing rat AR42J cells at 0.37 MBq, iv after 2 hrs under cold condition; format: ADME, organism-based, AR-42J; details: in vivo
In short: (§1)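 Receptor block: groups of three AR42J tumor-bearing male BALB/c nude mice co-injected iv via tail vein with 0.37 MBq (0.1 μg) ¹¹¹In-DOTA conjugate plus 50 μg octreotide. Killed by CO₂/O₂ at 2 h; blood, tumor and tissues dissected, weighed and γ-counted against 1% injected-activity standards; %ID/g reported as mean ± SD.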

Kidney [2] = assay: Biodistribution in kidney of BALB/c mouse bearing rat AR42J cells at 0.37 MBq, iv after 2 hrs under cold condition; format: ADME, organism-based, AR-42J; details: in vivo; in short: as §1
Spleen [3] = assay: Biodistribution in spleen of BALB/c mouse bearing rat AR42J cells at 0.37 MBq, iv after 6 hrs; format: ADME, organism-based, AR-42J; details: in vivo
In short: (§2)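 AR42J tumor grown in right flank of male BALB/c nude mice (20-25 g, 6-8 weeks) by sc injection of 5 × 10⁶ cells; used after ~2 weeks at 4-6 mm diameter. Groups of five received 0.37 MBq (0.1 μg) ¹¹¹In-DOTA conjugate iv via tail vein (labeled in 0.25 M NH₄OAc pH 5.5, 95 °C, 15 min). Tissues dissected at 2, 6 or 24 h, weighed, γ-counted against 1% injected-activity standards; %ID/g, mean ± SD.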

Kidney [4] = assay: Biodistribution in kidney of BALB/c mouse bearing rat AR42J cells at 0.37 MBq, iv after 6 hrs; format: ADME, organism-based, AR-42J; details: in vivo; in short: as §2
Liver [5] = assay: Biodistribution in liver of BALB/c mouse bearing rat AR42J cells at 0.37 MBq, iv after 24 hrs; format: ADME, organism-based, AR-42J; details: in vivo; in short: as §2
[6] = target: Somatostatin receptor type 2 (Rattus norvegicus, UniProt P30680); assay: Displacement of [111In]DOTA0,Tyr3]octreotide from SSTR2 receptor in rat AR42J cells; format: cell-based, AR-42J
Chain of Somatostatin receptor type 2 (P30680 whole entry): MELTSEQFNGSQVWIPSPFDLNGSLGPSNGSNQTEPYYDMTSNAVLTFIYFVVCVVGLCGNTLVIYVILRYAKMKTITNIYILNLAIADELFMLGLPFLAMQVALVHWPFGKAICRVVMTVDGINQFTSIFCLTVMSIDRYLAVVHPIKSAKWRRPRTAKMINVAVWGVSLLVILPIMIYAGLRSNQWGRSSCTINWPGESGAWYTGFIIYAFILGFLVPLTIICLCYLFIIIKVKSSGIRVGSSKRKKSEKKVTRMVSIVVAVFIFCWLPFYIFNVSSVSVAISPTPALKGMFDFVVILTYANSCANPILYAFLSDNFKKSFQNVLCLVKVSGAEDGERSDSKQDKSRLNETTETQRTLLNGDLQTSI
In short: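 AR42J cells (DMEM, 10% FCS, 37 °C, 5% CO₂) seeded 8 × 10⁵/well and grown to confluence, washed with DMEM + 0.1% BSA. Incubated 3 h at 37 °C with [¹¹¹In-DOTA⁰,Tyr³]octreotide tracer (40 000 dpm) and unlabeled peptide at 0.1-300 nM. Washed twice; cell-bound activity γ-counted. IC₅₀ from fitted sigmoidal displacement curves with 95% CI.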

[7] = Biodistribution in adrenal gland of BALB/c mouse bearing rat AR42J cells at 0.37 MBq, iv after 2 hrs; format: ADME, organism-based, AR-42J; details: in vivo; in short: as §2
Blood [8] = assay: Biodistribution in blood of BALB/c mouse bearing rat AR42J cells at 0.37 MBq, iv after 6 hrs; format: ADME, organism-based, AR-42J; details: in vivo; in short: as §2
Stomach [9] = assay: Biodistribution in stomach of BALB/c mouse bearing rat AR42J cells at 0.37 MBq, iv after 2 hrs; format: ADME, organism-based, AR-42J; details: in vivo; in short: as §2
[10] = Biodistribution in adrenal gland of BALB/c mouse bearing rat AR42J cells at 0.37 MBq, iv after 6 hrs; format: ADME, organism-based, AR-42J; details: in vivo; in short: as §2
[11] = Biodistribution in adrenal gland of BALB/c mouse bearing rat AR42J cells at 0.37 MBq, iv after 2 hrs under cold condition; format: ADME, organism-based, AR-42J; details: in vivo; in short: as §1
Spleen [12] = assay: Biodistribution in spleen of BALB/c mouse bearing rat AR42J cells at 0.37 MBq, iv after 24 hrs; format: ADME, organism-based, AR-42J; details: in vivo; in short: as §2
Pancreas [13] = assay: Biodistribution in pancreas of BALB/c mouse bearing rat AR42J cells at 0.37 MBq, iv after 2 hrs; format: ADME, organism-based, AR-42J; details: in vivo; in short: as §2
Pancreas [14] = assay: Biodistribution in pancreas of BALB/c mouse bearing rat AR42J cells at 0.37 MBq, iv after 6 hrs; format: ADME, organism-based, AR-42J; details: in vivo; in short: as §2
Stomach [15] = assay: Biodistribution in stomach of BALB/c mouse bearing rat AR42J cells at 0.37 MBq, iv after 6 hrs; format: ADME, organism-based, AR-42J; details: in vivo; in short: as §2
Spleen [16] = assay: Biodistribution in spleen of BALB/c mouse bearing rat AR42J cells at 0.37 MBq, iv after 2 hrs under cold condition; format: ADME, organism-based, AR-42J; details: in vivo; in short: as §1
Liver [17] = assay: Biodistribution in liver of BALB/c mouse bearing rat AR42J cells at 0.37 MBq, iv after 2 hrs; format: ADME, organism-based, AR-42J; details: in vivo; in short: as §2
Blood [18] = assay: Biodistribution in blood of BALB/c mouse bearing rat AR42J cells at 0.37 MBq, iv after 24 hrs; format: ADME, organism-based, AR-42J; details: in vivo; in short: as §2
[19] = Biodistribution in tumor of BALB/c mouse bearing rat AR42J cells at 0.37 MBq, iv after 2 hrs; format: ADME, organism-based, Neoplasm, AR-42J; details: in vivo; in short: as §2
Pancreas [20] = assay: Biodistribution in pancreas of BALB/c mouse bearing rat AR42J cells at 0.37 MBq, iv after 2 hrs under cold condition; format: ADME, organism-based, AR-42J; details: in vivo; in short: as §1
Liver [21] = assay: Biodistribution in liver of BALB/c mouse bearing rat AR42J cells at 0.37 MBq, iv after 2 hrs under cold condition; format: ADME, organism-based, AR-42J; details: in vivo; in short: as §1
[22] = Biodistribution in adrenal gland of BALB/c mouse bearing rat AR42J cells at 0.37 MBq, iv after 24 hrs; format: ADME, organism-based, AR-42J; details: in vivo; in short: as §2
[23] = Octanol-water partition coefficient, log D at pH 7.4; format: physicochemical
In short: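 ¹¹¹In-labeled conjugate (~148 kBq) in PBS pH 7.4 mixed 1:1 with n-octanol and shaken 2 min. Phases separated by centrifugation (5 min, 250g); triplicate aliquots of each layer γ-counted. log D = log₁₀(octanol counts/aqueous counts), from at least two independent experiments.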

Liver [24] = assay: Biodistribution in liver of BALB/c mouse bearing rat AR42J cells at 0.37 MBq, iv after 6 hrs; format: ADME, organism-based, AR-42J; details: in vivo; in short: as §2
Blood [25] = assay: Biodistribution in blood of BALB/c mouse bearing rat AR42J cells at 0.37 MBq, iv after 2 hrs; format: ADME, organism-based, AR-42J; details: in vivo; in short: as §2
Pancreas [26] = assay: Biodistribution in pancreas of BALB/c mouse bearing rat AR42J cells at 0.37 MBq, iv after 24 hrs; format: ADME, organism-based, AR-42J; details: in vivo; in short: as §2
[27] = Biodistribution in tumor of BALB/c mouse bearing rat AR42J cells at 0.37 MBq, iv after 24 hrs; format: ADME, organism-based, Neoplasm, AR-42J; details: in vivo; in short: as §2
Kidney [28] = assay: Biodistribution in kidney of BALB/c mouse bearing rat AR42J cells at 0.37 MBq, iv after 2 hrs; format: ADME, organism-based, AR-42J; details: in vivo; in short: as §2
[29] = Biodistribution in tumor of BALB/c mouse bearing rat AR42J cells at 0.37 MBq, iv after 6 hrs; format: ADME, organism-based, Neoplasm, AR-42J; details: in vivo; in short: as §2
Kidney [30] = assay: Biodistribution in kidney of BALB/c mouse bearing rat AR42J cells at 0.37 MBq, iv after 24 hrs; format: ADME, organism-based, AR-42J; details: in vivo; in short: as §2
Blood [31] = assay: Biodistribution in blood of BALB/c mouse bearing rat AR42J cells at 0.37 MBq, iv after 2 hrs under cold condition; format: ADME, organism-based, AR-42J; details: in vivo; in short: as §1
Spleen [32] = assay: Biodistribution in spleen of BALB/c mouse bearing rat AR42J cells at 0.37 MBq, iv after 2 hrs; format: ADME, organism-based, AR-42J; details: in vivo; in short: as §2
[33] = Biodistribution in tumor of BALB/c mouse bearing rat AR42J cells at 0.37 MBq, iv after 2 hrs under cold condition; format: ADME, organism-based, Neoplasm, AR-42J; details: in vivo; in short: as §1
Stomach [34] = assay: Biodistribution in stomach of BALB/c mouse bearing rat AR42J cells at 0.37 MBq, iv after 24 hrs; format: ADME, organism-based, AR-42J; details: in vivo; in short: as §2

For `C[C@@H](O)[C@@H]1NC(=O)[C@H](CCCCN)NC(=O)[C@@H](Cc2c[nH]c3ccccc23)NC(=O)[C@H](Cc2ccc(O)cc2)NC(=O)[C@@H](NC(=O)[C@@H](Cc2ccccc2)NC(=O)CCCCCn2cc(COc3cc(OCc4cn(CCCCCC(=O)N[C@H](Cc5ccccc5)C(=O)N[C@H]5CSSC[C@@H](C(=O)N[C@H](CO)[C@@H](C)O)NC(=O)[C@H]([C@@H](C)O)NC(=O)[C@H](CCCCN)NC(=O)[C@@H](Cc6c[nH]c7ccccc67)NC(=O)[C@H](Cc6ccc(O)cc6)NC5=O)nn4)cc(C(=O)NCCOc4cc(OCCNC(=O)c5cc(OCc6cn(CCCCCC(=O)N[C@H](Cc7ccccc7)C(=O)N[C@H]7CSSC[C@@H](C(=O)N[C@H](CO)[C@@H](C)O)NC(=O)[C@H]([C@@H](C)O)NC(=O)[C@H](CCCCN)NC(=O)[C@@H](Cc8c[nH]c9ccccc89)NC(=O)[C@H](Cc8ccc(O)cc8)NC7=O)nn6)cc(OCc6cn(CCCCCC(=O)N[C@H](Cc7ccccc7)C(=O)N[C@H]7CSSC[C@@H](C(=O)N[C@H](CO)[C@@H](C)O)NC(=O)[C@H]([C@@H](C)O)NC(=O)[C@H](CCCCN)NC(=O)[C@@H](Cc8c[nH]c9ccccc89)NC(=O)[C@H](Cc8ccc(O)cc8)NC7=O)nn6)c5)cc(C(=O)NS(=O)(=O)CCNC(=O)CN5CCN(CC(=O)O)CCN(CC(=O)O)CCN(CC(=O)O)CC5)c4)c3)nn2)CSSC[C@@H](C(=O)N[C@H](CO)[C@@H](C)O)NC1=O`, the Drug uptake (Stomach [1]) was 3.02 % ID/g, the Drug uptake (Kidney [2]) was 7.44 % ID/g and the Drug uptake (Spleen [3]) was 23.92 % ID/g. The Drug uptake (Kidney [4]) was 7.65 % ID/g, the Drug uptake (Liver [5]) was 52.71 % ID/g and the IC50 [6] was 14 nM. It also gave a Drug uptake [7] of 4.05 % ID/g, a Drug uptake (Blood [8]) of 0.62 % ID/g and a Drug uptake (Stomach [9]) of 1.04 % ID/g. For the same molecule, the Drug uptake [10] was 18.98 % ID/g, the Drug uptake [11] was 54.56 % ID/g and the Drug uptake (Spleen [12]) was 20.26 % ID/g. The Drug uptake (Pancreas [13]) was 1.02 % ID/g, the Drug uptake (Pancreas [14]) was 2.04 % ID/g and the Drug uptake (Stomach [15]) was 1.4 % ID/g. It also gave a Drug uptake (Spleen [16]) of 23.45 % ID/g, a Drug uptake (Liver [17]) of 47.6 % ID/g and a Drug uptake (Blood [18]) of 2.52 % ID/g. For the same molecule, the Drug uptake [19] was 0.52 % ID/g, the Drug uptake (Pancreas [20]) was 0.29 % ID/g and the Drug uptake (Liver [21]) was 2.96 % ID/g. The Drug uptake [22] was 11.39 % ID/g, the logD [23] was -0.71 and the Drug uptake (Liver [24]) was 70.97 % ID/g. The Drug uptake (Blood [25]) was 0.27 % ID/g, the Drug uptake (Pancreas [26]) was 1.17 % ID/g and the Drug uptake [27] was 1.53 % ID/g. For the same molecule, the Drug uptake (Kidney [28]) was 4.62 % ID/g, the Drug uptake [29] was 1.03 % ID/g and the Drug uptake (Kidney [30]) was 10.6 % ID/g. The Drug uptake (Blood [31]) was 0.44 % ID/g, the Drug uptake (Spleen [32]) was 16.84 % ID/g and the Drug uptake [33] was 1.19 % ID/g. The Drug uptake (Stomach [34]) was 1.13 % ID/g.

Source: ChEMBL document CHEMBL1157765, “Synthesis of DOTA-conjugated multimeric [Tyr3]octreotide peptides via a combination of Cu(I)-catalyzed "click" cycloaddition and thio acid/sulfonyl azide "sulfo-click" amidation and their in vivo evaluation” (J Med Chem, 2010)
